Data as given in ChEMBL document CHEMBL4699543, “Preparation and evaluation of soluble epoxide hydrolase inhibitors with improved physical properties and potencies for treating diabetic neuropathic pain” (Bioorg Med Chem, 2020).

Assays:
[1] = Lipophilicity, logP of compound at 100 uM incubated for 90 mins by HPLC analysis; format: physicochemical; settings: for logP: 100 µM
[2] = AUC in mouse at 0.3 mg/kg, po; format: ADME, organism-based; design: dose 0.3 mg/kg; settings: in vivo
How it was run: (§1)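 Mice (n=4) given oral gavage cassette of 4 compounds, each 0.3 mg/kg, dissolved in 20% PEG400 in oleic acid rich triglycerides; plasma PK parameters calculated by one-compartment model.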

[3] = Cmax in mouse at 0.3 mg/kg, po; format: ADME, organism-based; design: route oral, dose 0.3 mg/kg; settings: in vivo; how it was run: as §1
[4] = Half life in mouse at 0.3 mg/kg, po; format: ADME, organism-based; settings: in vivo; how it was run: as §1
[5] = Tmax in mouse at 0.3 mg/kg, po; format: ADME, organism-based; settings: in vivo; how it was run: as §1

## O=C(Nc1ccc(OC(F)(F)F)c(F)c1)NC1CCN(C(=O)C2CCOCC2)CC1
[1]
  logP at […], 100 µM: 3.73
[2]
  AUC: 5.56 µM·h
[3]
  Cmax: 332 nM
[4]
  half-life: 4.3 h
[5]
  Tmax: 6.5 h

## O=C(Nc1ccc(OC(F)(F)F)c(F)c1)NC1CCN(C(=O)C2CC2)CC1
[1]
  logP at […], 100 µM: 4.19

## O=C(Nc1ccc(C(F)(F)F)cc1)NC1CCN(C(=O)c2cc[nH]c2)CC1
[1]
  logP at […], 100 µM: 3.26

## CCC(=O)N1CCC(NC(=O)Nc2ccc(OC(F)(F)F)c(F)c2)CC1
[2]
  AUC: 13 µM·h
[3]
  Cmax: 479 nM
[4]
  half-life: 13 h
[5]
  Tmax: 6.7 h

## O=C(Nc1ccc(C(F)(F)F)cc1)NC1CCN(C(=O)C2CCCOC2)CC1 (stereo not given)
[1]
  logP at […], 100 µM: 3.41

## CC[C@H](C)C(=O)N1CCC(NC(=O)Nc2ccc(OC(F)(F)F)c(OC(F)(F)F)c2)CC1
[1]
  logP: 10.62

## O=C(Nc1ccc(OC(F)(F)F)c(F)c1)NC1CCN(C(=O)C2CCCOC2)CC1 (stereo not given)
[2]
  AUC: 0.785 µM·h
[3]
  Cmax: 112 nM
[4]
  half-life: 3.2 h
[5]
  Tmax: 2.1 h

## O=C(Nc1ccc(C(F)(F)F)c(F)c1)NC1CCN(C(=O)C2CCCOC2)CC1 (stereo not given)
[1]
  logP at […], 100 µM: 3.84

## CC[C@H](C)C(=O)N1CCC(NC(=O)Nc2ccc(OC(F)(F)F)c(F)c2)CC1
[2]
  AUC: 2.17 µM·h
[3]
  Cmax: 166 nM
[4]
  half-life: 3.3 h
[5]
  Tmax: 5.2 h

## O=C(Nc1ccc(OC(F)(F)F)cc1)NC1CCN(C(=O)C2CCOCC2)CC1
[1]
  logP at […], 100 µM: 3.26
[2]
  AUC: 6.37 µM·h
[3]
  Cmax: 381 nM
[4]
  half-life: 6.3 h
[5]
  Tmax: 4.2 h

## O=C(Nc1ccc(OC(F)(F)F)cc1)NC1CCN(C(=O)C2CCCOC2)CC1 (racemic)
[2]
  AUC: 0.483 µM·h
[3]
  Cmax: 38 nM
[4]
  half-life: 3.1 h
[5]
  Tmax: 6.5 h

## O=C(Nc1ccc(OC(F)(F)F)c(F)c1)NC1CCN(C(=O)C2(C(F)(F)F)CC2)CC1
[1]
  logP at […], 100 µM: 5.94

## CCOC(=O)N1CCC(NC(=O)Nc2ccc(C(F)(F)F)c(F)c2)CC1
[1]
  logP at […], 100 µM: 5.46

## O=C(Nc1ccc(C(F)(F)F)c(F)c1)NC1CCN(C(=O)C2CC2)CC1
[1]
  logP at […], 100 µM: 3.94

## CC[C@H](C)C(=O)N1CCC(NC(=O)Nc2ccc(C(F)(F)F)cc2)CC1
[1]
  logP at […], 100 µM: 3.84

## O=C(Nc1ccc(C(F)(F)F)c(F)c1)NC1CCN(C(=O)C2CCOCC2)CC1
[1]
  logP at […], 100 µM: 3.52

## Cc1occc1C(=O)N1CCC(NC(=O)Nc2ccc(OC(F)(F)F)cc2)CC1
[1]
  logP at […], 100 µM: 4.3

## O=C(Nc1ccc(C(F)(F)F)cc1)NC1CCN(C(=O)C2=COCC2)CC1
[1]
  logP at […], 100 µM: 3.37

## CC[C@H](C)C(=O)N1CCC(NC(=O)Nc2ccc(OC(F)(F)F)c(Cl)c2)CC1
[1]
  logP at […], 100 µM: 7.7

## CC[C@H](C)C(=O)N1CCC(NC(=O)Nc2ccc(OC(F)(F)F)c(C(F)(F)F)c2)CC1
[1]
  logP: 9.02

## CC[C@H](C)C(=O)N1CCC(NC(=O)Nc2ccc(C(F)(F)F)cn2)CC1
[1]
  logP: 3.22

## CCOC(=O)N1CCC(NC(=O)Nc2ccc(OC(F)(F)F)c(F)c2)CC1
[1]
  logP at […], 100 µM: 5.94

## O=C(Nc1ccc(OC(F)(F)F)c(F)c1)NC1CCN(C(=O)N2CCOCC2)CC1
[1]
  logP at […], 100 µM: 3.93

## CCC(=O)N1CCC(NC(=O)Nc2ccc(C(F)(F)F)c(F)c2)CC1
[1]
  logP at […], 100 µM: 3.76

## O=C(Nc1ccc(C(F)(F)F)c(F)c1)NC1CCN(C(=O)C2(C(F)(F)F)CC2)CC1
[1]
  logP at […], 100 µM: 5.52

## CC[C@H](C)C(=O)N1CCC(NC(=O)Nc2ccc(OC(F)(F)F)c(Br)c2)CC1
[1]
  logP at […], 100 µM: 8.07

## CC(C)C(=O)N1CCC(NC(=O)Nc2ccc(OC(F)(F)F)c(F)c2)CC1
[2]
  AUC: 10.9 µM·h
[3]
  Cmax: 423 nM
[4]
  half-life: 6.6 h
[5]
  Tmax: 10 h
